This excerpt belongs to a sample that is enriched for hits.
TLR9-MyD88 block: blocks human TLR9 binding to MyD88. Q9NR96+Q99836. CHO BLA complementation TLR9-MyD88, CCF4 FRET ratio. inhibition, % at 4.98 µM. actives 0.21% (n = 340,000);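 active = inhibition above the mean over all tested compounds plus 3 SD, cut at about 21% in these data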;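 note: 0% = DMSO only wells and 100% = clavulanate BLA inhibitor control wells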
CHOP inh: blocks CHOP induction under ER stress | inhibition, % at 10 µM | actives 3.8% (n = 220,000) | CHO-K1 CHOP-promoter luciferase, tunicamycin-induced, 15-18 h;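 active = compounds that reduced the stress-induced luciferase reporter signal by more than about 70% of percent inhibition, limit read from the data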;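 note: 0% = tunicamycin plus vehicle and 100% = wells without tunicamycin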
XBP1 UPR activ: activators of adaptive arm of unfolded protein response (XBP1) | actives 0.33% (n = 330,000) | AID 463104 | activation, % at 20 µM | CHO-XBP1 luciferase reporter, IRE1-XBP1 UPR activation, luminescence; percent of tunicamycin response, DMSO as zero;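 active = versus positive control, 20 µM dose yields 30% or more activation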;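 note: 100% = tunicamycin at 10 µg/mL and 0% = DMSO only wells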
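Material: CHO-XBP1 cells stably carrying IRE1-XBP1-driven luciferase reporter / Amount: 1000 cells per well / Compound: 20 µM, 1% DMSO / Times: 6 h treatment, 37 °C / Detection: luciferase luminescence / Measure: % activation of reporter signal versus tunicamycin and DMSO controls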
TLR4-MyD88 BLA: TLR4-MyD88 interaction inhibition in cells; O00206+Q99836; HeLa CL3-4 TLR4/MyD88 BLA complementation, FRET ratio; inhibition, % at 8.4 µM; actives 0.18% (n = 200,000); AID 861; in the data active = inhibition above about 25%;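 note: 0% = vehicle and 100% = reference inhibitor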
Target sequence (O00206 whole entry, looked up): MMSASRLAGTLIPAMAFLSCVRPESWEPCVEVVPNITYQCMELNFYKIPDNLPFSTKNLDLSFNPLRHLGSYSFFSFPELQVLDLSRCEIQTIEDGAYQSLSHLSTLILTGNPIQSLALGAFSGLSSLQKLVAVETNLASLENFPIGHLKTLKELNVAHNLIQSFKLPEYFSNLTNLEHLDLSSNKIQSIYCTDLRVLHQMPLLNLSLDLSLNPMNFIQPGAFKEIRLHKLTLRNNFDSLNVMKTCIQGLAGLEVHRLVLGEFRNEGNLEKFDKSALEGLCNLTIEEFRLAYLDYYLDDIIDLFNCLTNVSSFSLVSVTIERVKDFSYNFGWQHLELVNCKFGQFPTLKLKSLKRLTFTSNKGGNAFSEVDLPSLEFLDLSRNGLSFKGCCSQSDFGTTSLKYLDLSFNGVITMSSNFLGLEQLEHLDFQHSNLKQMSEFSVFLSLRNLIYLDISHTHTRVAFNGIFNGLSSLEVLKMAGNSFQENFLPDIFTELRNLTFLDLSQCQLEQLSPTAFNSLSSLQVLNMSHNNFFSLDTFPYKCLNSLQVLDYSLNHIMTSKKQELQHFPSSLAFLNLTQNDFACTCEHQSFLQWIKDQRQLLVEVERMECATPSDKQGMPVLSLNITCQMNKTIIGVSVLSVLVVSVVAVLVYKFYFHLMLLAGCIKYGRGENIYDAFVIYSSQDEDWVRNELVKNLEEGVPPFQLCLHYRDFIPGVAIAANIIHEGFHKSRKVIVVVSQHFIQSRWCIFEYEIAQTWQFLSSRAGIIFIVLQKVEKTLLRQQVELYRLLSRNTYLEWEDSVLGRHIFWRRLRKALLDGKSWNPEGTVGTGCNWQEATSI
Target sequence (Q99836 whole entry, looked up): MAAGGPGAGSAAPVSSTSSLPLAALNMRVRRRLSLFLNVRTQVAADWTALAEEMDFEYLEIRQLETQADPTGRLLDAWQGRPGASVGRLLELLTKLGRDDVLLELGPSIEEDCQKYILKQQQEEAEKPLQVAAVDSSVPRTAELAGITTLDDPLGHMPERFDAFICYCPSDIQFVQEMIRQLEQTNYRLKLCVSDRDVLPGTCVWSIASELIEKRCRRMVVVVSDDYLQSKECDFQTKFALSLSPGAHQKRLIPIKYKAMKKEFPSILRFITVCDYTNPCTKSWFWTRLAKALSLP
UPR CHOP act: activators of apoptotic arm of unfolded protein response (CHOP) | activation, % at 10 µM | actives 0.34% (n = 330,000) | CHO-CHOP luciferase reporter, UPR activation, luminescence; percent of tunicamycin response over DMSO baseline;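 active = at 10 µM dose, activation of 40% or more, normalized to positive control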;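 note: 100% = tunicamycin at 10 µg/mL and 0% = DMSO alone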
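measured by = luciferase luminescence | assay system = CHO-CHOP cells, stable luciferase reporter of PERK-eIF2a-CHOP signalling | amount = 500 reporter cells seeded per well | timing = 6 h compound exposure at 37 °C after overnight seeding | controls = positive tunicamycin 10 µg/mL, negative DMSO alone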
NOD2 RIPK2 PPI: NOD2-RIPK2 protein interaction inhibition | O43353 | CHO BLA complementation NOD2-RIPK2, CCF4 ratio | inhibition, % at 4.98 µM | actives 0.38% (n = 360,000) | AID 624267; in the data active = inhibition above about 21%;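 note: 0% = vehicle only and 100% = reference blocker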
* marks the source's active call; other numbers are inactive results; . = no result given; ! = not confirmed by another sample.

SMILES | TLR9-MyD88 block | CHOP inh | XBP1 UPR activ | TLR4-MyD88 BLA | UPR CHOP act | NOD2 RIPK2 PPI
Cc1ccccc1OCCCCn1cnc2ccccc21 | -16 | 72* | 10 | 0 | 6 | 4
Cc1cccc(C)c1OCC(O)CN1CCC(CN2C(=O)c3cccc4cccc(c34)C2=O)CC1 (stereo not drawn) | -6 | 79* | -1 | -1 | 6 | 9
CC1CCc2nc(N)c(C#N)c(-c3cccn3C)c2C1 (stereo not drawn) | -7 | 71* | 2 | -1 | 3 | -5
O=C(O)CCC(=O)Nc1nc2ccccc2s1 | 12 | 72* | -1 | 3 | 1 | -13
Cc1ccc(N(CC(=O)Nc2cc(Cl)ccc2Oc2ccccc2)S(C)(=O)=O)cc1C | -9 | 89* | -6 | -12 | 1 | -2
CCOC(=O)c1c2ccc(OCC(=O)N/N=C/c3ccccc3C(F)(F)F)cc2n2ccccc12 | . | 96* | . | -1 | . | .
CCCCCCCCCCCCCCCCOCC(COCC(F)(F)F)OP(=O)(O)OCO (stereo not drawn) | . | -5 | . | . | . | .
OCCN1CCN(CC(O)COc2ccc(Cl)cc2)CC1 (stereo not drawn) | -3 | -4 | -5 | -5 | -2 | -19
COc1cc(NC(=O)COC(=O)c2cnccn2)c(C)cc1[N+](=O)[O-] | -6 | 11 | -1 | . | 0 | -4
COc1ccc(S(=O)(=O)N2CCN(C3CCCCCCC3)CC2)cc1 | -6 | 74*! | -3 | 8 | -2 | -2
COCC(=O)N/N=C/c1c(C)[nH]n(-c2ccccc2)c1=O | . | 73* | -2 | 4 | 7 | -7
O=C(Nc1cccc(F)c1)c1c(F)c(F)c(F)c(F)c1F | 1 | 79* | -2 | 3 | -3 | 7
CCOC(=O)c1cnc(-n2nc(C)cc2C)nc1NC | 1 | -23 | 0 | 6 | 1 | 5
CSc1nsc(NC(=O)Cc2ccccc2)n1 | -4 | 2 | 0 | 9 | 2 | -8
CN(C)c1nc(N)nc2c1ncn2C1OC(CO)CC1O (stereo not drawn) | . | . | . | . | . | -18
CCOc1ccc(NC(=O)COC(=O)C2(C)CC2(Cl)Cl)c([N+](=O)[O-])c1 (stereo not drawn) | 4 | 97* | -1 | 3 | 2 | -1
COc1ccc(/C=C/C(=O)O)cc1 | 5 | . | -3 | . | -3 | -13
CCN1C(=O)C2(C(C(=O)c3cc4ccccc4o3)=C(O)C(=O)N2CCCN2CCOCC2)c2ccccc21 (stereo not drawn) | 0 | -8 | -3 | . | 2 | 2
CC(=Nc1cccc(C)c1)c1sc2ccccc2c1O | -1 | 77* | 1 | 1 | 2 | 1
Cc1ccc(C(=O)N2CCOCC2)c(F)c1F | -5 | 7 | -1 | 0 | -2 | 1
CCOC(=O)CNC(=O)Cc1ccc(Cl)cc1 | 6 | 16 | 0 | . | 3 | 1
Clc1ccc(/C=N/NC(=Nc2ccccc2)c2ccccn2)c(Cl)c1 | 4 | 81* | 0 | 3 | -2 | -1
O=c1c2nncn2c2cc(C(F)(F)F)ccc2n1CCNc1ncc(C(F)(F)F)cc1Cl | -3 | 85* | 2 | . | -1 | 0
O=[N+]([O-])c1ccc(/C=N/n2cnc3ccccc32)s1 | 2 | 83* | 6 | 10 | 16 | -2
CCOC(=O)[C@]12CCCC=C1N(CCC1=CCCCC1)C(=O)[C@H](CC(=O)NCCCN1CCCC1=O)C2 | . | . | . | . | . | 1
SMILES | TLR9-MyD88 block | CHOP inh | XBP1 UPR activ | TLR4-MyD88 BLA | UPR CHOP act | NOD2 RIPK2 PPI
COc1ccc(-c2cc(C(F)(F)F)nc(NCc3cccs3)n2)cc1 | -7 | 18 | -1 | -17 | 1 | -14
NC(=S)NCCCC(N)C(=O)O (stereo not drawn) | . | -9 | . | . | . | .
O=C1c2ccccc2-c2n[nH]c(=O)c3ccc(N4CCCCC4)c1c23 | -13 | 79* | 8 | -11 | 0 | 13
O=C(CSc1n[nH]c(-c2ccncc2)n1)Nc1ccccc1C(F)(F)F | -18 | . | -4 | . | 1 | -13
CNc1oc(-c2ccccc2F)nc1S(=O)(=O)c1ccc(C)cc1 | -4 | . | -6 | . | 0 | -10
N#CC(C#N)=C/C(C#N)=C(/N)N1CCN(c2ccc(Cl)cc2)CC1 | 5 | 80* | 0 | -3 | 3 | 8
CC(C)C(=O)N1CCCC1(C)C(=O)Nc1ccc(F)cc1 (stereo not drawn) | . | . | . | . | . | -13
O=C(CNc1ccc2ccccc2c1)N/N=C/c1ccc([N+](=O)[O-])o1 | -2 | 99* | -2 | -7 | -1 | 3
COCC(=O)N1C[C@@H](C)[C@@H](OC)CN(C)C(=O)c2ccc(NC(=O)c3cnccn3)cc2OC[C@H]1C | . | . | . | . | . | -4
CCN(CC)CCNC(=O)c1ccc(NC(=O)c2ccc(F)cc2F)cc1 | -4 | 25 | -4 | 0 | 2 | 1
COc1ccc(Cc2c(-c3ccc(C#N)cc3)nc3c(Cl)cc(C(F)(F)F)cn23)c(C)c1 | . | . | . | . | . | -14
COC(=O)c1c(NC(=O)COc2ccc(Cl)cc2)sc2c1CC(C)(C)NC2(C)C | 4 | . | 43* | . | 12 | 8
CCc1ccc(/C=C/C(=O)C2C(=O)c3ccccc3C2=O)cc1 | -2 | 90* | -2 | 4 | -2 | -1
CCOC(=O)c1cnc(SC)nc1Sc1ccccc1 | -15 | 75* | -1 | 3 | -1 | 3
CC1=NOC(=O)/C1=C\c1ccc(-c2ccc(Br)cc2)o1 | 4 | -2 | . | 4 | . | 5
O=C(Cc1cccc2ccccc12)N/N=C/c1ccncc1 | -3 | 15 | -3 | 13 | 1 | -3

Bioassay records (PubChem)
